According to ChEMBL document CHEMBL1152644, “Synthesis of isoquinolinone-based tetracycles as poly (ADP-ribose) polymerase-1 (PARP-1) inhibitors” (Bioorg Med Chem, 2009):
pIC50: −log10 of the molar value. Where a name gives a salt, the structure may show the parent alone.

What was measured:
[1] = target: Poly [ADP-ribose] polymerase 1 (Homo sapiens, UniProt P09874); experiment: Inhibition of PARP1
DU-145 = experiment: Cytotoxicity against human DU145 cells at 10 uM by MTT assay; assay type: functional
HCT-116 [2] = experiment: Induction of temozolomide-induced cytotoxicity in human HCT116 cells assessed as potentiation factor, ratio of cytotoxic IC50 for temozolomide alone to cytotoxic IC50 temozolomide in presence of drug; assay type: functional
Procedure, shortened: (§1)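 HCT116 cells in RPMI 1640 with 10% FBS at 37 °C under 5% CO2 were seeded at 3 x 10^4 cells/well and grown overnight. On day 2, medium was replaced with graded temozolomide or etoposide, with or without PARP-1 inhibitor at 0.5 µM. On day 4, CCK-8 was added for 4 h and A450 read. IC50 came from four-parameter logistic fits. Potentiation factor = IC50 (agent alone)/IC50 (agent + inhibitor); mean±S.D. of ≥3 independent experiments.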

HCT-116 [3] = experiment: Induction of etoposide-induced cytotoxicity in human HCT116 cells assessed as potentiation factor, ratio of cytotoxic IC50 for etoposide alone to cytotoxic IC50 etoposide in presence of drug; assay type: functional; procedure, shortened: as §1
HCT-116 [4] = experiment: Cytotoxicity against human HCT116 cells after 2 days; conditions: HCT-116, 48 h

Poly [ADP-ribose] polymerase 1, sequence (P09874 whole entry): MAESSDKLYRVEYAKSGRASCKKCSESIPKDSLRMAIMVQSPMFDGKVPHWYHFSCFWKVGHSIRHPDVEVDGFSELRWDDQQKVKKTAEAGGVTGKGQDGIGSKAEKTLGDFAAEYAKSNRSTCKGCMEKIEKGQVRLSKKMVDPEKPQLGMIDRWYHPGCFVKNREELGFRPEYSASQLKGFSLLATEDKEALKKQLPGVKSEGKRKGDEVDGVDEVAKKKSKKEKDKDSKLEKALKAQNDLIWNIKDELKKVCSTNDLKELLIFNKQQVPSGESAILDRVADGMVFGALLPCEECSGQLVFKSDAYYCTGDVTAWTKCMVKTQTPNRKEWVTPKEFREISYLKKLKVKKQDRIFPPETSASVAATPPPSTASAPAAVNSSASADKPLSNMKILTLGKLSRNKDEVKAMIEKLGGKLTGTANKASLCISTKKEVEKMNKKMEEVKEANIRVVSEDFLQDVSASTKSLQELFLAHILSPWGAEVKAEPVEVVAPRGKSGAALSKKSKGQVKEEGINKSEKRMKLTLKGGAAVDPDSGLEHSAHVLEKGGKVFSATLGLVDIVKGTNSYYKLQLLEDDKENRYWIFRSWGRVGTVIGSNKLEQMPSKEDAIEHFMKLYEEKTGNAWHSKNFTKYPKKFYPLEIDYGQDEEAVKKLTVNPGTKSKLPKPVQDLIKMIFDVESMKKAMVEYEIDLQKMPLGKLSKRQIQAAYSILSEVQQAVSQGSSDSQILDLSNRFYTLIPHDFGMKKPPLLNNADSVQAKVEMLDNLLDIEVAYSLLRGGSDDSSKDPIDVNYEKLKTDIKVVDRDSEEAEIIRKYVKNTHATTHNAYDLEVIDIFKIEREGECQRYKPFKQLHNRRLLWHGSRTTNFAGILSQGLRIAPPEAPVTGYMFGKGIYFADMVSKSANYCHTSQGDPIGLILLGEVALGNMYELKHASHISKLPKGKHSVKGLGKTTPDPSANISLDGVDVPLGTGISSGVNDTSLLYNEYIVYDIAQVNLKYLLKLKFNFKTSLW

pIC50 [1]	Structure (SMILES)	inhibition at 10 µM (DU-145) [%]	PF50 (HCT-116 [2])	PF50 (HCT-116 [3])	pIC50 (HCT-116 [4])
4.97	O=C1NCCc2c(OCCCCN3CCCCC3)cccc21	–	–	–	–
5.37	Cc1ccc2nc3c4ccccc4c(=O)[nH]c3n2c1	19.2	–	–	–
5.23	O=c1[nH]c2c(nc3cc(Cl)ccn32)c2ccccc12	11.4	–	–	–
5.24	O=c1[nH]c2c(nc3ncccn32)c2ccccc12	14.2	–	–	–
5.39	O=c1[nH]c2c(nc3c4ccccc4ccn32)c2ccccc12	25.5	–	–	–
4.83	O=c1[nH]c2c(nc3ccc(Cl)cn32)c2ccccc12	0.2	–	–	–
4.92	O=c1[nH]c2c(nc3ccc(Br)cn32)c2ccccc12	6.8	–	–	–
< 4.00	COc1cc2nc3c4ccccc4c(=O)[nH]c3n2cn1	0	–	–	–
< 4.00	Cc1cccc2nc3c4ccccc4c(=O)[nH]c3n12	25.6	–	–	–
6.07	O=c1[nH]c2c(nc3ccccn32)c2ccccc12	7.9	–	–	–
< 4.00	Cc1cc(C)n2c(c1)nc1c3ccccc3c(=O)[nH]c12	38.5	–	–	–
5.48	Cc1cccn2c1nc1c3ccccc3c(=O)[nH]c12	9.1	–	–	–
6.33	Cc1ccn2c(c1)nc1c3ccccc3c(=O)[nH]c12	0	1.7	1.7	–
6.25	Cc1ccn2c(n1)nc1c3ccccc3c(=O)[nH]c12	27.7	1.1	1.2	–
5.49	O=c1[nH]c2c(nc3cnccn32)c2ccccc12	18.7	–	–	–
–	CC[C@@]1(O)C(=O)OCc2c1cc1n(c2=O)Cc2cc3ccccc3nc2-1 [CAMPTOTHECIN]	69.4	–	–	–
–	COc1cccc2c1C(=O)c1c(O)c3c(c(O)c1C2=O)C[C@@](O)(C(=O)CO)C[C@@H]3O[C@H]1C[C@H](N)[C@H](O)[C@H](C)O1 [DOXORUBICIN HYDROCHLORIDE]	70.3	–	–	–
–	COc1cc([C@@H]2c3cc4c(cc3[C@@H](O[C@@H]3O[C@@H]5CO[C@@H](C)O[C@H]5[C@H](O)[C@H]3O)[C@H]3COC(=O)[C@H]23)OCO4)cc(OC)c1O [ETOPOSIDE]	72.1	–	–	4.84
–	Cn1nnc2c(C(N)=O)ncn2c1=O [TEMOZOLOMIDE]	–	–	–	5.36

Structure (SMILES)	pIC50 [1]	inhibition at 10 µM (DU-145) [%]	PF50 (HCT-116 [2])	PF50 (HCT-116 [3])	pIC50 (HCT-116 [4])
O=c1[nH]c2c(nc3cc(S(=O)(=O)NCCCN4CCOCC4)ccn32)c2ccccc12	7.44	–	–	–	–
